Assay results collected from several papers.
Compare with care: the assays were run in different laboratories.
DRD1: D(1A) dopamine receptor (DRD1, Homo sapiens, UniProt P21728)
PTPN11: Tyrosine-protein phosphatase non-receptor type 11 (PTPN11, Homo sapiens, UniProt Q06124)
PTGS1: Prostaglandin G/H synthase 1 (PTGS1, Ovis aries, UniProt P05979)
SIRT3: NAD-dependent protein deacetylase sirtuin-3, mitochondrial (SIRT3, Homo sapiens, UniProt Q9NTG7)
PTPN9: Tyrosine-protein phosphatase non-receptor type 9 (PTPN9, Homo sapiens, UniProt P43378)
NTRK2: BDNF/NT-3 growth factors receptor (NTRK2, Homo sapiens, UniProt Q16620)
Somatostatin receptor type 2: Somatostatin receptor type 2 (Rattus norvegicus, UniProt P30680)
BCHE: Cholinesterase (BCHE, Equus caballus, UniProt P81908)

CCN(CC)CCCC[C@H](NC(=O)[C@H](CC(C)C)NC(=O)[C@H](C)NC(=O)[C@H](Cc1ccccc1)NC(=O)c1ccc(C(C)(C)C)cc1)C(=O)N[C@@H](CO)C(=O)OC
IC50 (Chromobox protein homolog 8 (Homo sapiens, UniProt Q9HC52); ligand displacement, TR-FRET): 0.56 µM

C[C@@H]1Cc2ccccc2N1C(=O)NCCCCN(C)[C@@H]1Cc2cccc3[nH]c(=O)n(c23)C1
IC50 (DRD1; ligand displacement, radioligand): > 10 µM

O=[N+]([O-])c1ccc(NC(=S)N2CCc3ccccc3C2)c(Cl)c1
IC50 (Urease (Canavalia ensiformis, UniProt P07374); enzyme activity, inhibitor, absorbance): 25.5 µM

CC1=C[C@@]2(C[C@H](C)[C@H]3CC=C(C)C(=O)[C@@H]3O2)OC1=O
IC50 (PTPN11; enzyme activity, inhibitor): > 500 µM

CS(=O)(=O)c1ccc(-c2nc3ccccn3c2Nc2ccccc2)cc1
IC50 (PTGS1; enzyme activity, inhibitor, fluorescence): 18.1 µM

CC[C@@H](C(=O)Nc1ccc(C(N)=O)c(F)c1)n1cc(OC)c(-c2cc(Cl)ccc2-n2cc(C(F)(F)F)nn2)cc1=O
IC50 (Coagulation factor VII (F7, Homo sapiens, UniProt P08709); enzyme activity, inhibitor): 1.9 µM

O=C1Nc2ccc(I)cc2/C1=C/c1cc(Br)c(O)c(Br)c1
IC50 (Ribosomal protein S6 kinase alpha-3, N-terminal kinase domain (RPS6KA3, Homo sapiens, UniProt P51812); enzyme activity, inhibitor, FP): 1 µM

CCOC(F)(F)c1nnc2cnc(-c3cnc(OCC(F)(F)F)c(F)c3)cn12
IC50 (Sodium channel protein type 8 subunit alpha (Scn8a, Mus musculus, UniProt Q9WTU3); ion current, inhibitor, patch clamp): 0.145 µM

C=C(NC(=O)[C@H](CCCCNC(=S)NCCCCCCCCCCCC)NS(C)(=O)=O)C(=O)N[C@@H](CCCNC(=N)N)C(N)=O
IC50 (SIRT3; enzyme activity, inhibitor): 2.9 µM

N[C@@H](Cc1ccccc1)C(=O)N[C@@H](CC(=O)O)C(=O)N[C@@H](Cc1ccccc1)C(=O)O
IC50 (PTPN11; enzyme activity, inhibitor, absorbance; pH 7.4): 97.9 µM

N[C@@H](Cc1ccc(C(F)(F)P(=O)(O)O)cc1)C(=O)O
IC50 (PTPN9; enzyme activity, inhibitor, absorbance): 11500 µM

Cc1cc(Nc2cc(CN3CCOCC3)c3nc(C)c(Cc4ccc(Cl)cc4F)n3n2)n[nH]1
IC50 (Mitogen-activated protein kinase kinase kinase 9 (MAP3K9, Homo sapiens, UniProt P80192); enzyme activity, inhibitor, TR-FRET): 0.299 µM

CCCC[C@H](NC(=O)[C@H](C)c1c(C)[nH]c2ccc(O)cc12)c1ncc(-c2cc3ccccc3nc2OC)[nH]1
IC50 (Prostaglandin E2 receptor EP1 subtype (PTGER1, Homo sapiens, UniProt P34995); enzyme activity): 2.69 µM

C[C@@H](N)COc1ccc(-c2cnc3ccc(N[C@H](C)c4cccc(F)c4)nn23)cc1
IC50 (NTRK2; enzyme activity, inhibitor): 0.0055 µM

Cc1ccc(NC(=O)c2ccc(C)c(C(F)(F)F)c2)cc1C#Cc1nn(C2CCC(O)CC2)c2ncnc(N)c12 (centres unmarked)
IC50 (NTRK2; enzyme activity, inhibitor, radiometric): 0.899 µM

COc1ccc(COc2c(OC)ccc3c2C[C@@H](C(=O)O)N(c2nc4ccc(C#N)cc4o2)C3)cn1
IC50 (Type-2 angiotensin II receptor (AGTR2, Homo sapiens, UniProt P50052); cell-free assay, TR-FRET): 0.046 µM

Cc1cccc2nc(-c3ccc(S(C)(=O)=O)cc3)c(Nc3ccccc3)n12
IC50 (PTGS1; enzyme activity, inhibitor, fluorescence): 24.6 µM

Cc1cc2c(F)c(Oc3ncnn4cc(OC[C@@H](C)O)c(C)c34)ccc2[nH]1
IC50 (Cytochrome P450 2B6 (CYP2B6, Homo sapiens, UniProt P20813); enzyme activity, inhibitor, fluorescence; 15 min): 5.95 µM

Cc1cc(-c2ccc(NC(=O)[C@H](CCCCNC(=O)CCN3C(=O)CC(SCC(=O)N[C@H](Cc4ccccc4)C(=O)N[C@H]4CSSC[C@@H](C(=O)N[C@H](C(=O)O)[C@@H](C)O)NC(=O)[C@H]([C@@H](C)O)NC(=O)[C@H](CCCCN)NC(=O)[C@@H](Cc5c[nH]c6ccccc56)NC(=O)[C@H](Cc5ccc(O)cc5)NC4=O)C3=O)NC(=O)CN3CCN(CC(=O)O)CCN(CC(=O)O)CCN(CC(=O)O)CC3)c(C)c2)ccc1N=Nc1ccc2c(S(=O)(=O)O)cc(S(=O)(=O)O)c(N)c2c1O (some centres unmarked)
IC50 (Somatostatin receptor type 2; ligand displacement): 0.00916 µM

O=Cc1ccc2[nH]ncc2c1
IC50 (Ribosomal protein S6 kinase alpha-3 (RPS6KA3, Homo sapiens, UniProt P51812, C436V); enzyme activity, inhibitor): ~350 µM

N#CC1(c2ccc(NC(=O)c3cccnc3NCc3ccncc3)cc2)CCCC1
IC50 (Mitogen-activated protein kinase kinase kinase 20 (MAP3K20, Homo sapiens, UniProt Q9NYL2); enzyme activity, inhibitor, mass spectrometry): 0.21 µM

CC1=C[C@@]2(C[C@H](C)[C@H]3CC=C(CO)C(=O)[C@@H]3O2)OC1=O
IC50 (PTPN11; enzyme activity, inhibitor): 48.2 µM

COCCN1CCN(c2nccc(NCc3ccccc3)n2)CC1
IC50 (BCHE; enzyme activity, inhibitor): > 100 µM

C[C@@H](O)[C@@H]1NC(=O)[C@H](CCCCN)NC(=O)[C@@H](Cc2c[nH]c3ccccc23)NC(=O)[C@H](Cc2ccc(O)cc2)NC(=O)[C@@H](NC(=O)[C@@H](Cc2ccccc2)NC(=O)CCC(C(=O)O)N2CCN(CC(=O)O)CCN(C(CCC(=O)O)C(=O)O)CC2)CSSC[C@@H](C(=O)N[C@H](CO)[C@@H](C)O)NC1=O (some centres unmarked)
IC50 (Somatostatin receptor type 2; ligand displacement, radioligand): 0.0337 µM

c1ccc(CNc2ccnc(N3CCNCC3)n2)cc1
IC50 (BCHE; enzyme activity, inhibitor): > 100 µM

O=C(NCCc1ccc(OP(=O)(O)O)c(OP(=O)(O)O)c1)OCC1c2ccccc2-c2ccccc21
IC50 (Signal transducer and activator of transcription 5A, SH2 (Homo sapiens, UniProt P42229); ligand displacement, FP): 32.4 µM

CC(C)(C)n1nc(-c2ccc3nc(OC4CC4)ccc3c2)c(C(N)=O)c1N
IC50 (Calcium/calmodulin-dependent protein kinase type 1D (CAMK1D, Homo sapiens, UniProt Q8IU85); cell-free assay): > 10 µM

CN1CCN(c2ccc(Nc3ncc4cc(C#N)c(=O)n(C5CCCC5)c4n3)cc2)CC1
IC50 (Ribosomal protein S6 kinase alpha-3 (RPS6KA3, Homo sapiens, UniProt P51812); enzyme activity, inhibitor): 0.38 µM

FC(F)(F)c1ccc(CN2CCN(c3nccc(NCc4ccccc4)n3)CC2)cc1
IC50 (BCHE; enzyme activity, inhibitor): > 100 µM

CCCCCCCCCCCCNC(=S)NCCCC[C@H](NS(C)(=O)=O)C(=O)N[C@H](C)C(=O)N[C@@H](CCCNC(=N)N)C(=O)N1CCOCC1
IC50 (SIRT3; enzyme activity, inhibitor): 55 µM

Oc1cc2c(cc1OCC(F)F)CCN1Cc3c(c(Br)cc(O)c3OCC(F)F)C[C@@H]21
IC50 (DRD1; cAMP, antagonist, TR-FRET): 0.23 µM

CC(=O)N1C[C@@H](CCN2CCC(c3c[nH]c4cc(Cl)ccc34)CC2)c2ccccc21
IC50 (Sodium-dependent serotonin transporter (SLC6A4, Homo sapiens, UniProt P31645); ligand displacement, radioligand; cell membranes): 0.242 µM

N[C@@H](CC(=O)O)C(=O)N[C@@H](Cc1ccccc1)C(=O)O
IC50 (PTPN11; enzyme activity, inhibitor, absorbance; pH 7.4): 109 µM

CCN(CC)c1ccc(C=O)cc1
IC50 (Aldehyde dehydrogenase, dimeric NADP-preferring (ALDH3A1, Homo sapiens, UniProt P30838); enzyme activity, inhibitor, absorbance): 15.1 µM

Cc1c(Br)cc(NC(=O)C(c2ccccc2)S(=O)(=O)O)cc1Br (centres unmarked)
IC50 (PTPN9; enzyme activity, inhibitor, absorbance): > 200 µM
